Laboratory results from the EternaBench riboswitch data.

Test system: MS2 coat protein
Assay: apparent Kd, MS2 coat protein; higher = weaker binding; RNA-MaP array; FMN 200 µM where present
Summary of the method: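 Binding was read on Illumina sequencing-chip clusters where stalled E. coli RNA polymerase had transcribed each design. A titration of SNAP-549-labelled MS2 coat protein began at 0.7 or 1.5 nM and doubled to 3 µM, once without ligand and once with constant ligand, in 100 mM Tris-HCl pH 7.5, 80 mM KCl, 4 mM MgCl2, BSA, DTT, yeast tRNA and Tween-20. The apparent Kd is the median of filtered per-cluster binding-curve fits, based on green signal normalised to red-channel RNA signal and control-cluster median Fmax.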

[1] = designed as: OFF switch for flavin mononucleotide, no ligand
[2] = ligand present: flavin mononucleotide, designed as: OFF switch for flavin mononucleotide
[3] = designed as: ON switch for flavin mononucleotide, no ligand
[4] = ligand present: flavin mononucleotide, designed as: ON switch for flavin mononucleotide

## CUAUGGCAAGGAUAUCUUGGCUAGAACAUGAGGAUCACCCAUGUCUACUGUACUAAUAUCGGAGAAGGUGCUAGAA
[1]
  apparent Kd: 27.6 nM
[2]
  apparent Kd: 19.1 nM

## CUAUGGGCAGGAUAUGCAUAUCGGGAGUGGUCGCAAGCGUUACAUGAGGAUCACCCAUGUAGAAGGGCCGCGUC
[1]
  apparent Kd: 18.9 nM
[2]
  apparent Kd: 20.4 nM

## CUAUUCCGAGGAUAUACAUGAGGAUCACCCAUGUCGGGCCUCUGCGUUUAGCGCGUAAGUAGAAGGUGGGUUUC
[1]
  apparent Kd: 31 nM
[2]
  apparent Kd: 32.9 nM

## CUAUUGGUAACAGGAUAUAUGAGUCCUACAUGAGGAUCACCCAUGUAGGUGAUCUAACGAGAUUAGUAGAAGGGUUACCAAUAG
[3]
  apparent Kd: 16.9 nM
[4]
  apparent Kd: 8.34 nM

## CUAUUUAGUGCCUCAUUUACAUGAGGAUCACCCAUGUUAACUUAGGAUAUAUUUAUAUUGUUAGAGUAGAAGGAAGUACAUUUU
[1]
  apparent Kd: 237 nM
[2]
  apparent Kd: 208 nM

## CUCAGACAUGAGGAUCACCCAUGUGAGGAUAUGAUGCGAUCGUCGAAAGACGAUAGCAUCAGAAGGCACAAAUG
[1]
  apparent Kd: 78.4 nM
[2]
  apparent Kd: 305 nM

## CUCAUGUGAGGAUAUGUGAUCAACCUUCUGUAUAGAUGAUGACAGAAGGCACAUGAGGAUCACCCAUGUAGAUC
[1]
  apparent Kd: 68.9 nM
[2]
  apparent Kd: 57.1 nM

## CUCAUGUGAGGAUAUGUGAUCUGCCUUCUAUGUAGAUGAUCACAGAAGGCACAUGAGGAUCACCCAUGUAGAUC
[1]
  apparent Kd: 119 nM
[2]
  apparent Kd: 23.4 nM

## CUCGUGUAAGGAUAUAUUGCAAUGACGAAAUUUGCCCUGAGAUAGAAGGUACAUGAGGAUCACCCAUGUGUCGG
[1]
  apparent Kd: 45.5 nM
[2]
  apparent Kd: 92.2 nM

## CUCUUGAGUCAGGAUAUCGUGAGGCUAAUAAUACGAGAAGGGACAACAUGAGGAUCACCCAUGUGGUCGAAGAG
[1]
  apparent Kd: 32.9 nM
[2]
  apparent Kd: 78.3 nM

## CUGAAGUCAGGAUAUUGUUAAUUUAGUUGUUUGUAUUAGUUCGAGAAGGGACAUGAGGAUCACCCAUGUAAGUC
[1]
  apparent Kd: 32 nM
[2]
  apparent Kd: 27.1 nM

## CUGACGUCAGGAUAUCUGAUGUCUAACUUCGGUUAGACAUCAGAGAAGGGACAUGAGGAUCACCCAUGUCAGAA
[1]
  apparent Kd: 25.5 nM
[2]
  apparent Kd: 20.8 nM

## CUGAGCAAUCAAGGAUAUCACGUCGAUUAGACGUGAGAAGGUGAUCAUCACAUGAGGAUCACCCAUGUGUUACAUGGAGCUCAG
[3]
  apparent Kd: 1170 nM
[4]
  apparent Kd: 218 nM

## CUGAGGCUAGGAUAUACGUGAGGUUAGUUGCGAAGCGCUUGACAUGAGGAUCACCCAUGUAGAAGGAGCGGCUU
[1]
  apparent Kd: 22.6 nM
[2]
  apparent Kd: 28.9 nM

## CUGAGUAGUCAGGAUAUGUGGUACAAAAGUACUGCAGAAGGGAUUACAUGAGGAUCACCCAUGUUUACUUCAUG
[1]
  apparent Kd: 47.4 nM
[2]
  apparent Kd: 242 nM

## CUGAUGUGAGGAUAUCUAAAAGAAACUGGGCAAAAUACCAGAGAGAAGGCACAUGAGGAUCACCCAUGUAACGA
[1]
  apparent Kd: 19.1 nM
[2]
  apparent Kd: 69.5 nM

## CUGAUGUUAGGAUAUCAGGCGCCCGCCACUGGCAGGGCGCAUGAGAAGGGACAUGAGGAUCACCCAUGUAGUAA
[1]
  apparent Kd: 27.5 nM
[2]
  apparent Kd: 46.1 nM

## CUGAUUAUACAAGGAUAUCUUUUGUUGUUUCGACUUACAUGAGGAUCACCCAUGUUAAUAUUUUUAGAGAAGGUGUAUUUUCAG
[3]
  apparent Kd: 16.8 nM
[4]
  apparent Kd: 20.3 nM

## CUGCCUUAUGAGAAGGCGAUCAUGAAACAUGAUCGAGGAUAUCAUGUAAACAUGAGGAUCACCCAUGUAUGGGUAUUAUGGUAG
[3]
  apparent Kd: 529 nM
[4]
  apparent Kd: 74.5 nM

## CUGCUCCGUGUAGGAUAUCCCGGCAACCAAUCGGGAGAAGGACAUGAGGAUCACCCAUGUAUGUUAUUAUCACGUGAAGCGUCC
[1]
  apparent Kd: 23.1 nM
[2]
  apparent Kd: 30.1 nM

## CUGCUCCGUGUAGGAUAUGCAUACAACCAAUAUGCAGAAGGACAUGAGGAUCACCCAUGUAUGUUAUUAUCACGUGAAGCGUCC
[1]
  apparent Kd: 22.6 nM
[2]
  apparent Kd: 42.9 nM

## CUGCUGGAGCUUUGCUUUAGUCGUACAUGAGGAUCACCCAUGUAGGAUAUGGUAGGCUAUGCUUACUAGAAGGAUAGAGUGGUC
[1]
  apparent Kd: 62.3 nM
[2]
  apparent Kd: 32.2 nM

## CUGCUGGAGCUUUGCUUUAGUCGUACAUGAGGAUCACCCAUGUAGGAUAUGGUGGGCUUUGCUUACUAGAAGGAUAGAGUGGUC
[1]
  apparent Kd: 49.9 nM
[2]
  apparent Kd: 36.3 nM

## CUGCUUCCCAGUAUGGGUAUUUAUACAGAAGGCCAGACACAUGAGGAUCACCCAUGUCAAGUAAUGGAGGAUAUGUUAUUGUCG
[3]
  apparent Kd: 10.9 nM
[4]
  apparent Kd: 4.97 nM

## CUGGAAUACAGACAUGAGGAUCACCCAUGUUUAAGGGAAGCACAGGAUAUGUCGACGCACCAUAGACAGAAGGGUGACUUGCUU
[3]
  apparent Kd: 49.4 nM
[4]
  apparent Kd: 24.8 nM

## CUGGGAUCAGUAGGAUAUGCCGGACAUGAGGAUCACCCAUGUAAGGCGUGCUUCCCUCGCGUGCGGCAGAAGGGCUGCAUCACA
[1]
  apparent Kd: 32.7 nM
[2]
  apparent Kd: 35.4 nM

## CUGUAUGAUGUAGGAUAUACUUUAAUAUUGUAAGUAGAAGGACAUGAGGAUCACCCAUGUAUAUAAAUUUUAAUUAUUUUUGCG
[1]
  apparent Kd: 51.2 nM
[2]
  apparent Kd: 39.3 nM

## CUGUGACGGUGCGCAAGUGGACGUAGAAGGGUCACAUGAGGAUCACCCAUGUGGGCCUGCUAGUGACAGGAUAUACGUUCGUAC
[1]
  apparent Kd: 13.7 nM
[2]
  apparent Kd: 38.3 nM

## CUGUUACGUGUAGGAUAUGCAUAUUCCCAUUAUGCAGAAGGACAUGAGGAUCACCCAUGUAUGUUAUUAUCAUGUGUUACAUGC
[1]
  apparent Kd: 34.6 nM
[2]
  apparent Kd: 153 nM

## CUGUUCCAUGUAGGAUAUGCAUAUUCUCAUUAUGCAGAAGGACAUGAGGAUCACCCAUGUAUGUUAUUAUCAUAUGUUACAUGU
[1]
  apparent Kd: 34.3 nM
[2]
  apparent Kd: 241 nM

## CUUAAACAUGAGGAUCACCCAUGUCAGGAUAUGAUACUAUGUACUUCGGUACAUAGUAUCAGAAGGGAUAUAAA
[1]
  apparent Kd: 34.2 nM
[2]
  apparent Kd: 33.5 nM

## CUUAGACAUGAGGAUCACCCAUGUGAGGAUAUGAUGCGAUCGUGCUGACAUGAUCGCAUCAGAAGGCACAUAUG
[1]
  apparent Kd: 145 nM
[2]
  apparent Kd: 322 nM

## CUUAUGUAAGGAUAUCAGUAGUAAAAAAAUAAAAUUACUACUGAGAAGGUACAUGAGGAUCACCCAUGUCUUUC
[1]
  apparent Kd: 113 nM
[2]
  apparent Kd: 50.5 nM

## CUUAUGUGAGGAUAUCAGUAGUAAUACAAUAGUAUUACUACUGAGAAGGCACAUGAGGAUCACCCAUGUUCCUU
[1]
  apparent Kd: 28.1 nM
[2]
  apparent Kd: 131 nM

## CUUAUGUGAGGAUAUCAGUAGUAAUACAAUAGUAUUACUACUGAGAAGGCACAUGAGGAUCACCCAUGUUCUUC
[1]
  apparent Kd: 134 nM
[2]
  apparent Kd: 36.9 nM

## CUUAUGUGAGGAUAUGGUGUUGGCCACAGGAAAAAGAUUCUCCAGAAGGCACAUGAGGAUCACCCAUGUAGUGA
[1]
  apparent Kd: 51.3 nM
[2]
  apparent Kd: 120 nM

## CUUCAACAAGGAUAUGCCAUGGAUCGACACUGUUACGCGAAACAUGAGGAUCACCCAUGUAGAAGGUGUUGAGA
[1]
  apparent Kd: 78.5 nM
[2]
  apparent Kd: 96.2 nM

## CUUCAGUCAGGAUAUGUUAAUCUCGCCACUCCACGAGCCGGACAGAAGGGACAUGAGGAUCACCCAUGUUAGAC
[1]
  apparent Kd: 30 nM
[2]
  apparent Kd: 22.4 nM

## CUUCAGUCAGGAUAUGUUAAUCUCGCCACUCCGCGAGCCGGACAGAAGGGACAUGAGGAUCACCCAUGUUAAAC
[1]
  apparent Kd: 29.5 nM
[2]
  apparent Kd: 21.9 nM

## CUUCGUAUAGAGGAUAUAGGUUACUACGGUAUCCUAGAAGGCUGUACAUGAGGAUCACCCAUGUACUUCAGAUC
[1]
  apparent Kd: 12.9 nM
[2]
  apparent Kd: 16.1 nM

## CUUCGUUGUAAGGAUAUCCAGACUCUUCCUGUCGGAGAAGGUACAACAUGAGGAUCACCCAUGUUGCUACAUGG
[1]
  apparent Kd: 25 nM
[2]
  apparent Kd: 38.7 nM

## CUUCUCAAAGGAUAUCACGGUAAUAACAUGAGGAUCACCCAUGUGCAAUUCGUGUCCCUGUGAGAAGGUUGAGAAG
[1]
  apparent Kd: 10.5 nM
[2]
  apparent Kd: 18.2 nM

## CUUGCGCGCUCGCCACUUUUCCCACAUGAGGAUCACCCAUGUCAGGAUAUACGUACCGAAAUGGCGUAGAAGGGACACGGGUUA
[1]
  apparent Kd: 166 nM
[2]
  apparent Kd: 131 nM

## CUUGUUUAUGUGAGGAUAUACUGUUAGUAAUGUUUGUAGAAGGUACAUGAGGAUCACCCAUGUUUAUUUAUAUU
[1]
  apparent Kd: 19.2 nM
[2]
  apparent Kd: 18 nM

## CUUUCGUGAGGAUAUCAGUAGUAAAAUAAUAAAAUUACUACUGAGAAGGCACAUGAGGAUCACCCAUGUUCCUC
[1]
  apparent Kd: 24.4 nM
[2]
  apparent Kd: 134 nM

## CUUUCGUGAGGAUAUGUGGCUUCGAUCGUGAGAUCGAAAAUACAGAAGGCACAUGAGGAUCACCCAUGUUCCUC
[1]
  apparent Kd: 37.8 nM
[2]
  apparent Kd: 456 nM

## CUUUUAUUGGUCCAUUUUUUCAACAUGAGGAUCACCCAUGUGCAGGAUAUCGUGAUUAUUAUCAACGAGAAGGGCAGAUUCACG
[1]
  apparent Kd: 29 nM
[2]
  apparent Kd: 73.6 nM

## CUUUUGUGAGGAUAUCAGUAGUAAAAAAAUAAAAUUACUACUGAGAAGGUACAUGAGGAUCACCCAUGUUCCUC
[1]
  apparent Kd: 14.2 nM
[2]
  apparent Kd: 17.6 nM

## CUUUUGUGAGGAUAUCAGUAGUAAUACAAUAGUAUUACUACUGAGAAGGUACAUGAGGAUCACCCAUGUUCCUC
[1]
  apparent Kd: 17.8 nM
[2]
  apparent Kd: 21.2 nM

## CUUUUGUGAGGAUAUGUGGCUUCGAUCGUGAGAUCGAGGCUACAGAAGGCACAUGAGGAUCACCCAUGUUCCUU
[1]
  apparent Kd: 17.6 nM
[2]
  apparent Kd: 69.7 nM

## CUUUUGUGAGGAUAUUCGUAGUAAAUAAAUAAAAUUAUUACGGAGAAGGCACAUGAGGAUCACCCAUGUUCCUU
[1]
  apparent Kd: 17.1 nM
[2]
  apparent Kd: 50.3 nM

## GAAAAGUAAGGAUAUGCACACAGUGAGGAAACUCACUGUGUGCAGAAGGUACAUGAGGAUCACCCAUGUUUCUC
[1]
  apparent Kd: 38.1 nM
[2]
  apparent Kd: 187 nM

## GAAGCAUGCAUUAACAUGAGGAUCACCCAUGUGAAAACACGUGAGGAUAUUGAUCUGAAGAAGAUCGAGAAGGCACCGUGCUAA
[3]
  apparent Kd: 14.1 nM
[4]
  apparent Kd: 9.11 nM

## GAAGCGCUGGAGAAGGGUGAUCAAGUUAUAAACGUGUACAUGAGGAUCACCCAUGUCAGGGAAUCGCAGGAUAUCCAGCUGAAC
[3]
  apparent Kd: 315 nM
[4]
  apparent Kd: 42.9 nM

## GAAGUUAGAGGAUAUACAUGAGGAUCACCCAUGUGUGUUGUGAACGAUGUACGUUUAUGUAGAAGGCUAACUUC
[1]
  apparent Kd: 23.6 nM
[2]
  apparent Kd: 106 nM

## GAAUAAUUGAUCCAAUUUAUCUACAUGAGGAUCACCCAUGUGCAGGAUAUCGUAAAAUUUAAUAACGAGAAGGGCAAGAACGGU
[1]
  apparent Kd: 135 nM
[2]
  apparent Kd: 385 nM
